Data taken from ChEMBL document CHEMBL4308913, “In silico, NMR and pharmacological evaluation of an hydroxyoxindole cholinesterase inhibitor” (Bioorg Med Chem, 2019).
Calls of active or inactive are those of the source. The rule behind the calls is not given here.

Tests used:
Cholinesterase [1] = target: T1, Cholinesterase (Equus caballus, UniProt P81908); assay: Inhibition of equine serum BuChE after 15 mins
Acetylcholinesterase [2] = target: Acetylcholinesterase (Electrophorus electricus, UniProt O42275); assay: Inhibition of electrophorus electricus AChE
Cholinesterase [3] = target: T1, Cholinesterase; assay: Inhibition of equine serum BuChE
Cholinesterase [4] = target: Cholinesterase (Mus musculus, UniProt Q03311); assay: Inhibition of BuChE in Swiss mouse liver homogenate by Ellman's assay; type: tissue-based
Procedure, shortened: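 Swiss mouse livers from 8-week-old males were washed in ice-cold 0.2 M potassium phosphate, pH 7.6, then homogenized 1:10 w/v in 0.1 M phosphate, pH 7.6. Homogenates were spun at 1000 g, 4 °C, 15 min. Compounds were made up in 0.2 M phosphate, pH 7.6. Activity was read by modified Ellman's method, with protein by Lowry. IC50 came from dose-response, triplicate means ± SD.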

Cholinesterase [5] = target: T1, Cholinesterase; assay: Reversible competitive inhibition of equine BuChE by Lineweaver-burk plot analysis
[6] = Acute oral toxicity in Swiss mouse by OECD up and down test guideline method; settings: in vivo
[7] = target: Cholinesterase (Equus caballus) (UniProt P81908); assay: Competitive inhibition of equine BuChE by Cornish-Bowden analysis
Mus musculus = assay: In vivo inhibition of BuChE in Swiss mouse liver at 3 to 6 mg/kg, iv by Ellman's assay; type: functional, organism-based
Acetylcholinesterase [8] = target: T2, Acetylcholinesterase (Mus musculus, UniProt P21836); assay: Inhibition of AChE in Swiss mouse liver homogenate using acetylthiocholine iodide as substrate by Ellman's assay
T2 sequence (P21836 whole entry): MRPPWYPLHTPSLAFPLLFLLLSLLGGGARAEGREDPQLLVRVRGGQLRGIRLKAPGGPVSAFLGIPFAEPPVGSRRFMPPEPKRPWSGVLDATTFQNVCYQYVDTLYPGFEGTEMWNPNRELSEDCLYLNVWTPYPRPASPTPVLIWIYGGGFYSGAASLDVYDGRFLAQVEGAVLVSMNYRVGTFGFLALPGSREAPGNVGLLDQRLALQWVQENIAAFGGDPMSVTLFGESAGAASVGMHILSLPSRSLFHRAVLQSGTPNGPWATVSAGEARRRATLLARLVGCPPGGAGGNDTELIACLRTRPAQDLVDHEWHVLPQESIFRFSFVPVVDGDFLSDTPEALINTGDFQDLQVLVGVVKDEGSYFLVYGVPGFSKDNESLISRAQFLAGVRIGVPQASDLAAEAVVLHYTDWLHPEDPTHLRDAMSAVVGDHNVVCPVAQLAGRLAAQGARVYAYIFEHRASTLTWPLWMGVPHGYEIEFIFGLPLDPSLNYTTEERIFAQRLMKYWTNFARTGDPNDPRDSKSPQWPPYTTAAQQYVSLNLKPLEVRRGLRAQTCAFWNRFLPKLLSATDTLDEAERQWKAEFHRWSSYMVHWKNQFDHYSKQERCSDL

[9] = Toxicity against Artemia salina larvae assessed as larval mortality at 1000 ug/mL after 24 hrs relative to control; type: organism-based; settings: in vivo, at 1000 µg/mL
[10] = Acute toxicity in iv dosed Swiss mouse; settings: in vivo
Artemia salina [11] = assay: Toxicity against Artemia salina larvae assessed as larval mortality after 24 hrs; type: organism-based; settings: in vivo
Procedure, shortened: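 A. salina nauplii were run per the Artoxkit M protocol: samples in saline were diluted 1:10 into saline medium, 10 larvae per well. Plates were held 24 h at 25 °C, and dead nauplii were counted by stereomicroscope. There were nine repeats per concentration, and LC50 came from dose-response. Negative controls were saline with and without 5% DMSO; potassium dichromate positive control ran 3.125–150 μg mL-1.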

Artemia salina [12] = assay: Toxicity against Artemia salina larvae assessed as larval mortality at 100 ug/mL after 24 hrs relative to control; type: organism-based; settings: in vivo

T1 sequence (P81908 whole entry): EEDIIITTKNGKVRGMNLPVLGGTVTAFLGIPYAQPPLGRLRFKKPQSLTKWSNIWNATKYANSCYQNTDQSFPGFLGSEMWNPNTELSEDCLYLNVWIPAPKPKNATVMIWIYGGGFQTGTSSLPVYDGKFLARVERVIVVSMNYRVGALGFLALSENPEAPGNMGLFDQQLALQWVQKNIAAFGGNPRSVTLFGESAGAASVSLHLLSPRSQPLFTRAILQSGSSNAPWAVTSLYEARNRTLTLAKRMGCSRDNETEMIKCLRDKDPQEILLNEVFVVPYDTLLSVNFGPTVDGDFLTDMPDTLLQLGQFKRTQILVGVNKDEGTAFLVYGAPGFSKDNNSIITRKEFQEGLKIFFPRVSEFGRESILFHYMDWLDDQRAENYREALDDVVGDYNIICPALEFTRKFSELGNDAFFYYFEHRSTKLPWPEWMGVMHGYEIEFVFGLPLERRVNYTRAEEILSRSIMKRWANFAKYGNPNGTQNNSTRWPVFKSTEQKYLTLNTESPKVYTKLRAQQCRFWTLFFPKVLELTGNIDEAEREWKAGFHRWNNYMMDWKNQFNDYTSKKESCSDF
Chain of Acetylcholinesterase (Electrophorus electricus, UniProt O42275) (O42275 whole entry): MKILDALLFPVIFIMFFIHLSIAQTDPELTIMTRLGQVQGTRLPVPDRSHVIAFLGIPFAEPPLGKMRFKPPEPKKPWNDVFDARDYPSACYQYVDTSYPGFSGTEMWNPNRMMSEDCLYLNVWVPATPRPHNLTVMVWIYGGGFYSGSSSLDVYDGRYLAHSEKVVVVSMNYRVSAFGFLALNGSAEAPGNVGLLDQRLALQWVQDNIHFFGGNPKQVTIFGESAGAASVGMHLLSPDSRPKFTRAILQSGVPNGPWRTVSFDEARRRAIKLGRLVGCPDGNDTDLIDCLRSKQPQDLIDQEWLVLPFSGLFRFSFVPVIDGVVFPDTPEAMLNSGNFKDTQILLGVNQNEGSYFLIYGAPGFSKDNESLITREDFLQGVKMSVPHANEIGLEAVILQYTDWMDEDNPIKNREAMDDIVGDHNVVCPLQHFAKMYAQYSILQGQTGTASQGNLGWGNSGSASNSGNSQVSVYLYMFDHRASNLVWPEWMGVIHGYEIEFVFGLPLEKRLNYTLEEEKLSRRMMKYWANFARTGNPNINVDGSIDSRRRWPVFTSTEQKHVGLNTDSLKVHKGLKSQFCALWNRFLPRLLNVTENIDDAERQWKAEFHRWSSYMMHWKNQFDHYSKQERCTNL
Chain of Cholinesterase (Equus caballus) (P81908 whole entry): as the sequence (P81908 whole entry) above
Chain of Cholinesterase (Mus musculus, UniProt Q03311) (Q03311 whole entry): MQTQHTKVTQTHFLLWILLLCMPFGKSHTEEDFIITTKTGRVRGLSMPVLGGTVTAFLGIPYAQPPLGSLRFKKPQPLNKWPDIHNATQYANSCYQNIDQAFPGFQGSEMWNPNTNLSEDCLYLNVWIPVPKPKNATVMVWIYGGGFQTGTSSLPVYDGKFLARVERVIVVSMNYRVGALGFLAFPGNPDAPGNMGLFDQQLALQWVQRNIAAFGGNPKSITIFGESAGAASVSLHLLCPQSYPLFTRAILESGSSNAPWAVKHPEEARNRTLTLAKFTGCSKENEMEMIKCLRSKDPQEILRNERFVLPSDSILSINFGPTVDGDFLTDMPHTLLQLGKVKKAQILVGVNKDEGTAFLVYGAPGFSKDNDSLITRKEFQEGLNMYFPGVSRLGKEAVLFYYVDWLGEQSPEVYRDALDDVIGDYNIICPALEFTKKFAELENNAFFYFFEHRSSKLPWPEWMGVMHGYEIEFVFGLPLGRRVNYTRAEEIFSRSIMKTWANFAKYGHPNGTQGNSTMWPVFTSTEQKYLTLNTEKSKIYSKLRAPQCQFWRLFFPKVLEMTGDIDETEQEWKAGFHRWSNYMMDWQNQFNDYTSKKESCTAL

| Compound | IC50 (Acetylcholinesterase [2]) [µM] | IC50 (Cholinesterase [3]) [µM] | inhibition (Mus musculus) | mortality at 24 h, 1000 ug/mL [9] [%] | other results |
| --- | --- | --- | --- | --- | --- |
| O=C1N(CC2CCN(Cc3ccccc3)CC2)c2ccccc2C1(O)c1ccccc1 (racemic) | 193 | – | – | – | IC50 (Cholinesterase [1]): 6.61 µM |
| Cl.O=C1N(CC2CCNCC2)c2ccccc2C1(O)c1ccccc1 (racemic) | 500 | 18.3 | Active | 5 | IC50 (Cholinesterase [4]): 435 µM; Ki (Cholinesterase [5]): 41 µM; LD50 [6]: 100 mg/kg; inhibition [7]: Active; IC50 (Acetylcholinesterase [8]): 565 µM |
| O=C1N(Cc2ccccc2)c2ccccc2C1(O)c1ccccc1 (racemic) | 237 | 7.41 | – | – | – |
| COc1cc2c(cc1OC)C(=O)C(CC1CCN(Cc3ccccc3)CC1)C2 (stereo not drawn) [DONEPEZIL] | – | – | Active | 26 | LD50 [10]: 3.7 mg/kg |
| POTASSIUM DICHROMATE | – | – | – | – | LC50 (Artemia salina [11]): 15.04 µg/mL; Activity (Artemia salina [12]): 100% |
